Reference: ChEMBL document CHEMBL4251723, “Antibacterial Dimeric Acylphloroglucinols from Hypericum japonicum” (J Nat Prod, 2018)
Values after ≈ are worked out from the molar mass of the structure shown.

Columns and labels:
Escherichia coli = test: Antibacterial activity against Escherichia coli ATCC 11775; type: functional; conditions: DSM 30083 = JCM 1649 = ATCC 11775
Outline: (§1)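 24 h growth-inhibition (MIC) assay. Final test concentration range was 50−3.13 μg/mL or 2.0−0.05 μg/mL depending on compound. Cefotaxime sodium served as positive control. Each experiment was repeated three times.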

Staphylococcus aureus = test: Antibacterial activity against Staphylococcus aureus […]; type: functional; outline: as §1
Salmonella typhimurium = test: Antibacterial activity against Salmonella typhimurium ATCC 6539; type: functional, Salmonella enterica subsp. enterica serovar Typhimurium; conditions: Salmonella enterica; outline: as §1
Enterococcus faecalis = test: Antibacterial activity against Enterococcus faecalis ATCC 10541; type: functional; outline: as §1
[1] = molecular target: T1, Pancreatic triacylglycerol lipase (Sus scrofa, UniProt P00591); test: Inhibition of porcine pancreatic lipase using p-NPB as substrate pretreated for 15 mins followed by substrate addition measured after 15 mins by spectrophometric method
T1 sequence (P00591 whole entry): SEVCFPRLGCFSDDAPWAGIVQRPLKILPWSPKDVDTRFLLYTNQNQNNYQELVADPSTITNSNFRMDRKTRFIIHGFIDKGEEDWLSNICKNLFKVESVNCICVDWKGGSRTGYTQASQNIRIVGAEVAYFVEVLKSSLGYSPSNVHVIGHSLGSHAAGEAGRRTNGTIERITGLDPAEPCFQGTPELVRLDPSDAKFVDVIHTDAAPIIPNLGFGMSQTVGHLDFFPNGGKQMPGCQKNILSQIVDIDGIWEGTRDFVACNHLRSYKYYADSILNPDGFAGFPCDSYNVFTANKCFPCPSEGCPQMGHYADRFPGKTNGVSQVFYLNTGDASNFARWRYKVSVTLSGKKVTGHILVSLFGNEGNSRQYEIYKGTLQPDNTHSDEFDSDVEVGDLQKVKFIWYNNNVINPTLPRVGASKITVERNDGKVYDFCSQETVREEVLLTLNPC

Structure (SMILES)	MIC (Escherichia coli)	MIC (Staphylococcus aureus)	MIC (Salmonella typhimurium)	MIC (Enterococcus faecalis)	IC50 [1]
CO/N=C(\C(=O)N[C@@H]1C(=O)N2C(C(=O)O)=C(COC(C)=O)CS[C@H]12)c1csc(N)n1 [CEFOTAXIME SODIUM]	0.4 µM	3.3 µM	3.3 µM	0.4 µM	
C=C(CCC=C(C)C)C(O)Cc1c(O)c(CC2=C(O)C(C)(C)C(O)=C(C(=O)C(C)CC)C2=O)c(O)c(C(=O)C(C)C)c1O (centres undefined)	0.8 µM (≈ 0.479 µg/mL)	3.3 µM (≈ 1.98 µg/mL)	0.8 µM (≈ 0.479 µg/mL)	0.8 µM (≈ 0.479 µg/mL)	14.5 µM
CCC(C)C(=O)C1=C(O)C(C)(C)C(O)=C(Cc2c(O)cc(OCC=C(C)C)c(C(=O)c3ccccc3)c2O)C1=O (centres undefined)	1.8 µM (≈ 0.988 µg/mL)	1.8 µM (≈ 0.988 µg/mL)	0.9 µM (≈ 0.494 µg/mL)	1.8 µM (≈ 0.988 µg/mL)	
CC(C)=CCOc1cc(O)c(CC2=C(O)C(C)(C)C(O)=C(C(=O)C(C)C)C2=O)c(O)c1C(=O)c1ccccc1	1.9 µM (≈ 1.02 µg/mL)	1.9 µM (≈ 1.02 µg/mL)	0.9 µM (≈ 0.481 µg/mL)	1.9 µM (≈ 1.02 µg/mL)	
CC(C)=CCC[C@]1(C)Oc2c(c(O)c(CC3=C(O)C(C)(C)C(O)=C(C(=O)C(C)C)C3=O)c(O)c2C(=O)C(C)C)C[C@H]1O	21.4 µM (≈ 12.5 µg/mL)	85.6 µM (≈ 50.1 µg/mL)	5.4 µM (≈ 3.16 µg/mL)	10.7 µM (≈ 6.26 µg/mL)	
CCC(C)C(=O)C1=C(O)C(C)(C)C(O)=C(Cc2c(O)c(C/C=C(\C)CCC=C(C)C)c(O)c(C(=O)C(C)C)c2O)C1=O (centres undefined)	0.9 µM (≈ 0.524 µg/mL)	3.4 µM (≈ 1.98 µg/mL)	1.7 µM (≈ 0.991 µg/mL)	1.7 µM (≈ 0.991 µg/mL)	8.3 µM
C=C(CCC=C(C)C)C(O)Cc1c(O)c(CC2=C(O)C(C)(C)C(O)=C(C(=O)C(C)C)C2=O)c(O)c(C(=O)C(C)C)c1O (centres undefined)	0.9 µM (≈ 0.526 µg/mL)	1.7 µM (≈ 0.994 µg/mL)	0.9 µM (≈ 0.526 µg/mL)	0.9 µM (≈ 0.526 µg/mL)	
CC(C)=CCC/C(C)=C/Cc1c(O)c(CC2=C(O)C(C)(C)C(O)=C(C(=O)C(C)C)C2=O)c(O)c(C(=O)C(C)C)c1O	0.9 µM (≈ 0.512 µg/mL)	1.8 µM (≈ 1.02 µg/mL)	1.8 µM (≈ 1.02 µg/mL)	1.8 µM (≈ 1.02 µg/mL)	
